Laboratory results from ChEMBL document CHEMBL1914346, “Discovery and synthesis of novel substituted benzocoumarins as orally active lipid modulating agents” (Bioorg Med Chem Lett, 2011).

How the values were obtained:
Syrian golden hamster [1] = assay: Antidyslipidemic activity in high fat diet-fed dyslipidemic syrian golden hamster model assessed as decrease in serum triglyceride level at 10 mg/kg, po administered once daily for 7 days relative to vehicle treated control; type: functional, Mesocricetus auratus; parameters: scale not given: the % may be the effect or the level left
Method in brief: (§1)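 Male Golden Syrian hamsters, 12 weeks old, 110 ± 10 g, eight per group, fed high-fat diet plus fructose daily on days 1–10. Oral dosing once daily on days 4–10 in 0.1% gum acacia; HFD-fed vehicle animals served as controls. After the last dose, retro-orbital blood was taken into EDTA and plasma lipids were measured enzymatically on an autoanalyzer. Results are % change versus HFD controls; t-test/ANOVA, p<0.05.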

Syrian golden hamster [2] = assay: Antidyslipidemic activity in high fat diet-fed dyslipidemic syrian golden hamster model assessed as decrease in serum total cholesterol level at 10 mg/kg, po administered once daily for 7 days relative to vehicle treated control; type: functional, Mesocricetus auratus; parameters: scale not given: the % may be the effect or the level left; method in brief: as §1
Syrian golden hamster [3] = assay: Antidyslipidemic activity in high fat diet-fed dyslipidemic syrian golden hamster model assessed as increase in serum HDL level at 10 mg/kg, po administered once daily for 7 days relative to vehicle treated control; type: functional, Mesocricetus auratus; method in brief: as §1
Syrian golden hamster [4] = assay: Antidyslipidemic activity in high fat diet-fed dyslipidemic syrian golden hamster model assessed as decrease in serum LDL level at 10 mg/kg, po administered once daily for 7 days relative to vehicle treated control; type: functional, Mesocricetus auratus; parameters: scale not given: the % may be the effect or the level left; method in brief: as §1
Syrian golden hamster [5] = assay: Antidyslipidemic activity in high fat diet-fed dyslipidemic syrian golden hamster model assessed as increase in serum ratio of serum HDL/total cholesterol level at 10 mg/kg, po administered once daily for 7 days relative to vehicle treated control; type: functional, Mesocricetus auratus; method in brief: as §1
[6] = Antioxidant activity assessed as trolox equivalent by TEAC assay; type: functional
Syrian golden hamster [7] = assay: Toxicity in syrian golden hamster; type: organism-based, Mesocricetus auratus; conditions: in vivo
Method in brief: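 HFD-fed male Golden Syrian hamsters, eight per group, dosed orally at 10 mg/kg once daily for 7 days in 0.1% gum acacia. Body weight was recorded daily and food intake was monitored, then compared with HFD vehicle controls.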

Q: For `Cc1cc(=O)oc2c3c(ccc12)C(=O)/C(=C/NCC(C)(C)CO)C=C3C=O`, which Activity (Syrian golden hamster [1]) is on record?
A: 49%

Q: What about the Activity (Syrian golden hamster [2]) of the same molecule?
A: 36%

Q: And the Activity (Syrian golden hamster [3])?
A: 1%

Q: What about the Activity (Syrian golden hamster [4]) of the same molecule?
A: 36%

Q: What about the Activity (Syrian golden hamster [5]) of the same molecule?
A: 61%

Q: What about the Activity [6] of the same molecule?
A: 1.9 mM

Q: What about the Activity (Syrian golden hamster [7]) of the same molecule?
A: Non-toxic

Q: For `Cc1cc(=O)oc2c3c(ccc12)C(=O)/C(=C/NC1CCCCC1)C=C3C=O`, which Activity (Syrian golden hamster [1]) is on record?
A: 62%

Q: And the Activity (Syrian golden hamster [2])?
A: 14%

Q: What about the Activity (Syrian golden hamster [3]) of the same molecule?
A: 1%

Q: What about the Activity (Syrian golden hamster [4]) of the same molecule?
A: 10%

Q: What about the Activity (Syrian golden hamster [5]) of the same molecule?
A: 17%

Q: And the Activity [6]?
A: 0.3 mM

Q: What about the Activity (Syrian golden hamster [7]) of the same molecule?
A: Non-toxic

Q: For `Cc1cc(=O)oc2c3c(ccc12)C(=O)/C(=C/NCCCl)C=C3C=O`, which Activity (Syrian golden hamster [1]) is on record?
A: 47%

Q: What about the Activity (Syrian golden hamster [2]) of the same molecule?
A: 17%

Q: What about the Activity (Syrian golden hamster [3]) of the same molecule?
A: 19%

Q: What about the Activity (Syrian golden hamster [4]) of the same molecule?
A: 14%

Q: And the Activity (Syrian golden hamster [5])?
A: 9%

Q: And the Activity [6]?
A: 0.38 mM

Q: And the Activity (Syrian golden hamster [7])?
A: Non-toxic

Q: For `Cc1cc(=O)oc2c3c(ccc12)C(=O)/C(=C/NCCCO)C=C3C=O`, which Activity (Syrian golden hamster [1]) is on record?
A: 50%

Q: What about the Activity (Syrian golden hamster [2]) of the same molecule?
A: 26%

Q: And the Activity (Syrian golden hamster [3])?
A: 3%

Q: And the Activity (Syrian golden hamster [4])?
A: 21%

Q: And the Activity (Syrian golden hamster [5])?
A: 39%

Q: And the Activity [6]?
A: 1.46 mM

Q: What about the Activity (Syrian golden hamster [7]) of the same molecule?
A: Non-toxic

Q: With `CC(C)c1c(C(=O)Nc2ccccc2)c(-c2ccccc2)c(-c2ccc(F)cc2)n1CC[C@@H](O)C[C@@H](O)CC(=O)O` [ATORVASTATIN] as the molecule, how does the Activity (Syrian golden hamster [1]) read?
A: 67%

Q: And the Activity (Syrian golden hamster [2])?
A: 25%

Q: What about the Activity (Syrian golden hamster [3]) of the same molecule?
A: 2%

Q: And the Activity (Syrian golden hamster [4])?
A: 23%

Q: What about the Activity (Syrian golden hamster [5]) of the same molecule?
A: 83%

Q: Which Activity (Syrian golden hamster [1]) does the source give for `Cc1cc(=O)oc2c3c(ccc12)C(=O)/C(=C/NC12CC4CC(CC(C4)C1)C2)C=C3C=O` here?
A: 48%

Q: And the Activity (Syrian golden hamster [2])?
A: 48%

Q: And the Activity (Syrian golden hamster [3])?
A: 1%

Q: And the Activity (Syrian golden hamster [4])?
A: 59%

Q: And the Activity (Syrian golden hamster [5])?
A: 93%

Q: And the Activity [6]?
A: 0.99 mM

Q: What about the Activity (Syrian golden hamster [7]) of the same molecule?
A: Non-toxic
